pIC50: −log10 of the molar value.

Here are results for 13 compounds from ChEMBL document CHEMBL3414433, “Discovery and profiling of a selective and efficacious Syk inhibitor” (J Med Chem, 2015).

Series [1] in a line: Cytotoxicity against C57BL/6 mouse bone marrow cells assessed as growth inhibition preincubated for 4 days followed by [3H]-thymidine addition measured after 5 hrs by betaplate counting analysis. Type of series: cell-based, Bone marrow cell.
Series [2] concerns the target Voltage-gated inwardly rectifying potassium channel KCNH2 (Homo sapiens, UniProt Q12809). Put plainly: Inhibition of human ERG expressed in CHO cells by automated Qpatch clamp assay. In kind it is cell-based.
Series [3] concerns Rattus norvegicus. Put plainly: Dose normalized AUC in Sprague-Dawley rat at 1 mg/kg, iv administered as cassette dosing. In kind it is ADME, organism-based. More on the design: dose 1 mg/kg, route intravenous. The following applies: in vivo. Summed up:
(§1)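 Rat PK: i.v. 1 mg/kg in NMP/PEG200 (3:7); p.o. 3 mg/kg in CMC/water/Tween (0.5:99:0.5). Exposure values dose normalized.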

Series [4] can be described thus: Clearance in Sprague-Dawley rat at 1 mg/kg, iv and 3 mg/kg, po administered as cassette dosing. In kind it is ADME, organism-based. The following applies: in vivo. In short, it runs like this:
as §1

Series [5] has as its target T1, hERG (KCNH2) (Homo sapiens, UniProt Q12809). Put plainly: Inhibition of human ERG at 3 uM by manual patch clamp assay relative to control. In general terms: The patch-clamp technique gives a direct electrical read-out from membranes.
The target in series [6] is T2, Tyrosine-protein kinase SYK (Homo sapiens, UniProt P43405). Nature of the series: Inhibition of Syk in anti-CD32 stimulated CD14+ human monocytes assessed as phospho-SLP76 level preincubated for 30 mins followed by anti-CD32 stimulation measured after 5 mins by flow cytometric analysis. (In general: In flow cytometry, cells or beads pass a laser one at a time.)
Series [7] has as its target T2, Tyrosine-protein kinase SYK.
Series [8] is described as follows: Mean residence time in Sprague-Dawley rat at 1 mg/kg, iv and 3 mg/kg, po administered as cassette dosing. Type of series: ADME, organism-based. The following applies: in vivo. In short, it runs like this:
(§2)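 Rats were dosed i.v. at 1 mg/kg in NMP/PEG200 (3:7) and p.o. at 3 mg/kg in CMC/water/Tween (0.5:99:0.5). PK parameters were derived from blood concentration–time curves for both routes.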

Series [9] concerns the target T1, hERG (KCNH2). Nature of the series: Inhibition of human ERG at 10 uM by manual patch clamp assay relative to control.
Series [10] concerns the target T2, Tyrosine-protein kinase SYK. Nature of the series: Inhibition of Syk in anti-igM stimulated human Ramos B cells assessed as phospho-BLNK level preincubated for 30 mins followed by anti-IgM stimulation measured after 15 mins by flow cytometric analysis. Type of series: cell-based.
A short description of series [11]: Oral bioavailability in Sprague-Dawley rat at 3 mg/kg administered as cassette dosing. Type of series: ADME, organism-based. The following applies: in vivo. In short, it runs like this:
as §2

Series [12] concerns Rattus norvegicus. Nature of the series: Dose normalized Cmax in Sprague-Dawley rat at 1 mg/kg, iv and 3 mg/kg, po administered as cassette dosing. Type of series: ADME, organism-based. The following applies: in vivo. Summed up: as §1
For series [13], the system named is Rattus norvegicus. Put plainly: Dose normalized AUC in Sprague-Dawley rat at 3 mg/kg, po administered as cassette dosing. Type of series: ADME, organism-based. More on the design: dose 3 mg/kg, route oral. The following applies: in vivo. Summed up: as §1
Series [14] in a line: Volume of distribution at steady state in Sprague-Dawley rat at 1 mg/kg, iv and 3 mg/kg, po administered as cassette dosing. In kind it is ADME, organism-based. The following applies: in vivo, read-out: Vdss. In short, it runs like this: as §2
Series [15] deals with Hepatocyte. Put plainly: Metabolic stability in rat hepatocytes assessed as compound remaining. In kind it is ADME, cell-based.
For series [16], the system named is Hepatocyte. Nature of the series: Metabolic stability in human hepatocytes assessed as compound remaining. In kind it is ADME, cell-based.
Series [17] in a line: Metabolic stability in monkey hepatocytes assessed as compound remaining. Type of series: ADME, cell-based, Macaca mulatta, Hepatocyte. The following applies: rhesus monkey.
A short description of series [18]: Metabolic stability in dog hepatocytes assessed as compound remaining. Type of series: ADME, cell-based, Canis lupus familiaris, Hepatocyte.
Series [19] is described as follows: Metabolic stability in monkey liver assessed as formation of 2-(7-(3-((1R,2S)-2-aminocyclohexylamino)-6-carbamoyl-1,2,4-triazin-5-ylamino)-3-oxo-3H-indol-2-ylamino)-3-mercaptopropanoic acid at 10 to 20 uM after 8 to 18 hrs. Type of series: ADME, tissue-based, Macaca mulatta. The following applies: rhesus monkey. Summed up: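 Freshly excised monkey liver was cut into 230 μm slices from 8 mm cores. Four slices per vessel were preincubated 1 h at 37 °C in Williams medium E with 10% FBS, glucose, insulin, hydrocortisone, methionine, gentamycin and amphotericin B, under 75% O2/5% CO2/20% N2 with rotation. Compound was added at 10 or 20 μM (from 2 mM DMSO stock) for 8 or 18 h, then quenched with cold acetonitrile.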

Setting [20] is: Mus musculus, C57BL/6, Bone marrow cell.

Voltage-gated inwardly rectifying potassium channel KCNH2, sequence (Q12809 whole entry): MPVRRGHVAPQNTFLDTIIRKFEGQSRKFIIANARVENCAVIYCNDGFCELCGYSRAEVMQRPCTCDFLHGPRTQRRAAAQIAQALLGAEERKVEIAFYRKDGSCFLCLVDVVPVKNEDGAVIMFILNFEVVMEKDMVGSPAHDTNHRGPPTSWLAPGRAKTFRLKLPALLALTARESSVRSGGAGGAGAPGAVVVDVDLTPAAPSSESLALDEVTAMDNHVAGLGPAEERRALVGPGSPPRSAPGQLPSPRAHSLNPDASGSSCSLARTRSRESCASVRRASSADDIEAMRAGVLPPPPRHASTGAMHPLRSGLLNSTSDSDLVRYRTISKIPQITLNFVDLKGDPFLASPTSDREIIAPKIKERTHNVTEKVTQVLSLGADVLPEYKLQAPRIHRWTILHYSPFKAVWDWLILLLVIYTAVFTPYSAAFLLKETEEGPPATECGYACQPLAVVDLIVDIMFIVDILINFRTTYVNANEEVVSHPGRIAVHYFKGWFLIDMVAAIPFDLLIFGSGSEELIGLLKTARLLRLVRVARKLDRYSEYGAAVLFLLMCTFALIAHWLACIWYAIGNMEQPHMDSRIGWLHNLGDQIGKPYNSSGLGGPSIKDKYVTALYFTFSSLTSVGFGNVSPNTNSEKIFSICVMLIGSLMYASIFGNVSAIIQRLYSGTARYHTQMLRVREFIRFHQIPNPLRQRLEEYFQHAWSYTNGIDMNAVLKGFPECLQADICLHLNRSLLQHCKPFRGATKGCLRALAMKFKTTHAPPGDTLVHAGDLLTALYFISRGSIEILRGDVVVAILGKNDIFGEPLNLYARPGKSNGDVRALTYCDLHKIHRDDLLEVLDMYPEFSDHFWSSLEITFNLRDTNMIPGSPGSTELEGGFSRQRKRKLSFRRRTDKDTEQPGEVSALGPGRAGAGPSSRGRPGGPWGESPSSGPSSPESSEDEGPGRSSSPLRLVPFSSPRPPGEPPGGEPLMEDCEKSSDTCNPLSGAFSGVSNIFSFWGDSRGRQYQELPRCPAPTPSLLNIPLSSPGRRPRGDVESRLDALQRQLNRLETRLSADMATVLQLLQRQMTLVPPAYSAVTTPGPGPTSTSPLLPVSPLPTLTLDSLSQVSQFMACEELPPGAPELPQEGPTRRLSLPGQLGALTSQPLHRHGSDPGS
T1 sequence (Q12809 whole entry): as above

In general, pIC50 refers to the IC50 on a negative log10 scale, so that one unit is a factor of ten. As for `NC(=O)c1nnc(N[C@@H]2CCCC[C@@H]2N)nc1Nc1cccc(-n2nccn2)c1`, the negative logarithm of the IC50 (pIC50) in series [1] (setting [20]) was 6.09; in series [2], 5.43.

Broadly, the inhibition is how much of the control response was suppressed. As a reminder, the MRT is a mean duration of stay, worked out from the concentration-time curve. Broadly, the bioavailability is dose-corrected exposure relative to a reference, in per cent. Turning to `NC(=O)c1ncc(N[C@@H]2CCCC[C@@H]2N)nc1Nc1cccc2cc[nH]c12`, the pIC50 was 5.28 in series [1] (setting [20]); 6.52 in [6]; 8.30 in [7]; 7.52 in series [10]; 5.09 in series [2]. Further, the AUC/dose in the series with Rattus norvegicus [3] was determined as 1610 nM·h; in the series with Rattus norvegicus [13], 1523 nM·h. This compound gave a clearance in series [4] of 28 mL/min/kg. This compound had an inhibition at 3 µM at hERG (KCNH2) [5] of 13%. Also, in series [8], the MRT came to 7.2 h. The same compound registered an inhibition at 10 µM on hERG (KCNH2) [9] of 50%. The compound also registered a bioavailability in series [11] of 95%. In the series on Rattus norvegicus [12], this compound registered a Cmax/dose of 108 nM. In addition, the Vd in [14] came to 12.3 L/kg.

`NC(=O)c1cnc(N[C@@H]2CCCC[C@@H]2N)nc1Nc1cccc(-n2nccn2)c1`: the negative-log IC50 (pIC50) in [1] (setting [20]) is 5.23.

Take `N[C@H]1CCCC[C@H]1Nc1cc2nc[nH]c(=O)c2c(Nc2cccc(-n3nccn3)c2)n1`: the pIC50 in series [1] (setting [20]) is 6.60.

With `N[C@H]1COCC[C@H]1Nc1cc2cc[nH]c(=O)c2c(Nc2cccc3cc[nH]c23)n1`, in series [1] (setting [20]), the pIC50 is 5.45.

As to `NC(=O)c1ccc(N[C@@H]2CCCC[C@@H]2N)nc1Nc1cccc2cc[nH]c12`, the negative logarithm of the IC50 (pIC50) in series [1] (setting [20]) is less than 5.00; in series [7], 6.78; in series [10], 6.36; in [2], less than 4.52.

As for `NC(=O)c1cnc(N[C@@H]2CCCC[C@@H]2NC(=O)OCc2ccccc2)nc1Nc1cccc2cc[nH]c12`, the Stability worked out at 2.6% in the series with Hepatocyte [15], 2.1% in the series with Hepatocyte [16], 13% in [17] and 8.4% in series [18].

With `c1cn2cc(-c3ccc4cn[nH]c4c3)nc(Nc3ccc(N4CCOCC4)cc3)c2n1` [ENTOSPLETINIB], the negative-log IC50 (pIC50) in series [1] (bone marrow cell) is 6.24.

In the case of `NC(=O)c1cnc(N[C@@H]2CCCC[C@@H]2N)nc1Nc1cccc2cc[nH]c12`, the negative logarithm of the IC50 (pIC50) is less than 5.00 in series [1] (setting [20]); 6.11 in series [6]; 7.03 in series [7]; 6.77 in [10]; less than 4.52 in series [2].

As for `NC(=O)c1ncc(N[C@@H]2CCCC[C@@H]2N)nc1Nc1cccc(-n2nccn2)c1`, the pIC50 in series [1] (setting [20]) is 5.68; in [6] it was 5.75; in series [7] it was 9.00; in [10], 7.16; in series [2], 5.00.

Turning to `NC(=O)c1nnc(N[C@@H]2CCCC[C@@H]2N)nc1Nc1cccc2c1N=C(NC(CS)C(=O)O)C2=O` (stereo partly drawn), the Drug metabolism in [19] amounted to 0.9 µg.

Take `NC(=O)c1ccc(N[C@@H]2CCCC[C@@H]2N)nc1Nc1cccc(-n2nccn2)c1`: the pIC50 was 5.58 in [1] (setting [20]), 7.72 in series [7] and 6.35 in series [10].

Turning to `NC(=O)c1nnc(N[C@@H]2CCCC[C@@H]2N)nc1Nc1cccc2[nH]ccc12`, the pIC50 is 5.28 in series [1] (setting [20]), 6.75 in [6], 7.85 in series [10] and 5.43 in series [2]. In addition, the AUC/dose in the series on Rattus norvegicus [3] was found to be 522 nM·h; in the series with Rattus norvegicus [13] it was 19 nM·h. The compound also had a clearance in series [4] of 83 mL/min/kg. This compound also showed an MRT in series [8] of 2.1 h. The bioavailability in series [11] was determined as 4%. The same compound came in with a Cmax/dose with Rattus norvegicus [12] of 4 nM. Further, in series [14], the Vd was 10.3 L/kg.
